Measurements from ChEMBL document CHEMBL3861997 (Bioorg Med Chem, 2016).
pIC50: −log10 of the molar value.

Tests used:
Rattus norvegicus = organism: Rattus norvegicus; experiment: Antithrombotic activity in rat venous thrombus model assessed as inhibition of thrombus formation relative to control; assay type: functional
How it was run: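 Rat venous stasis model: after 2 h the abdomen was reopened and the vena cava dissected longitudinally. Thrombus removed, held at 37 °C for 24 h, then dry weight measured.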

[1] = Anticoagulant activity in healthy human plasma assessed as increase in activated partial thromboplastin time; assay type: functional
[2] = Anticoagulant activity in rabbit plasma assessed as increase in prothrombin time; assay type: functional, Oryctolagus cuniculus
How it was run: (§1)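 Concentration doubling clotting time (EC2x), human or rabbit plasma. Plasma from centrifugation at 2000 g, 10 min. Inhibitor stock in DMSO, serially diluted; clotting time measured in control plasma and plasma with five to seven inhibitor concentrations. PT run on temperature-controlled automated coagulation analyser with Thromborel-S reagent. Duplicate determinations at each concentration.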

[3] = Anticoagulant activity in rabbit plasma assessed as increase in activated partial thromboplastin time; assay type: functional, Oryctolagus cuniculus
[4] = Anticoagulant activity in healthy human plasma assessed as increase in prothrombin time; assay type: functional; how it was run: as §1
Coagulation factor X = Coagulation factor X (Homo sapiens, UniProt P00742); experiment: Inhibition of human coagulation factor 10a assessed as reduction in p-nitroaniline cleavage from pefachrome substrate preincubated for 10 mins followed by substrate addition measured after 20 mins
Coagulation factor X, sequence (P00742 41-179 limits assumed): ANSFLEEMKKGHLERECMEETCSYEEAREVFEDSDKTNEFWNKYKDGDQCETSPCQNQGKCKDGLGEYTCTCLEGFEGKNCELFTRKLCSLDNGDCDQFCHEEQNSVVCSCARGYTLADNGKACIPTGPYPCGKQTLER
Coagulation factor X, sequence (P00742 235-488 limits assumed): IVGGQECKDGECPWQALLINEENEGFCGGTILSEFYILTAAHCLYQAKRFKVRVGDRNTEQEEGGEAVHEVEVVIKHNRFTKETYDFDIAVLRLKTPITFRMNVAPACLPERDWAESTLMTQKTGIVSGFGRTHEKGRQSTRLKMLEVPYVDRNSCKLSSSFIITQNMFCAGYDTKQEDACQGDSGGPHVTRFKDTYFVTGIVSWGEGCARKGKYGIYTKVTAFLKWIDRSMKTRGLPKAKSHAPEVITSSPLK

COc1ccc(-n2nc(-c3nc[nH]n3)c3c2C(=O)N(c2ccc(N4CCCCC4=O)cc2)CC3)cc1
inhibition (INH) (Rattus norvegicus): 99%
2aPTT [1]: 0.8 µM
2PT [2]: 0.7 µM
2aPTT [3]: 1.2 µM
2PT [4]: 0.5 µM
pIC50 (Coagulation factor X): 6.82

COc1ccc(-n2nc(-c3n[nH]c(=O)n3-c3ccccc3C(F)(F)F)c3c2C(=O)N(c2ccc(N4CCCCC4=O)cc2)CC3)cc1
2aPTT [1]: 30.1 µM
2PT [2]: 17.9 µM
2aPTT [3]: 32.1 µM
2PT [4]: 16.8 µM

COc1ccc(-n2nc(-c3nncn3CCN(C)C)c3c2C(=O)N(c2ccc(N4CCCCC4=O)cc2)CC3)cc1
2aPTT [1]: 7 µM
2PT [2]: 4.4 µM
2aPTT [3]: 8 µM
2PT [4]: 3.9 µM

CCN(CC)CCCn1cnnc1-c1nn(-c2ccc(OC)cc2)c2c1CCN(c1ccc(N3CCCCC3=O)cc1)C2=O
2aPTT [1]: 10 µM
2PT [2]: 6.1 µM
2aPTT [3]: 11.1 µM
2PT [4]: 5 µM

COc1ccc(-n2nc(-n3cccc3CN(C)C)c3c2C(=O)N(c2ccc(N4CCCCC4=O)cc2)CC3)cc1
2aPTT [1]: 3.5 µM
2PT [2]: 1.9 µM
2aPTT [3]: 3.2 µM
2PT [4]: 1.5 µM

COc1ccc(-n2nc(-c3n[nH]c(=O)n3-c3ccc(OC)cc3)c3c2C(=O)N(c2ccc(N4CCCCC4=O)cc2)CC3)cc1
2aPTT [1]: 21.3 µM
2PT [2]: 9.2 µM
2aPTT [3]: 19.2 µM
2PT [4]: 14.8 µM

O=C1CCCCN1c1ccc(N2CCc3c(-c4nc[nH]n4)nn(-c4ccc(OC(F)F)cc4)c3C2=O)cc1
2aPTT [1]: 6.6 µM
2PT [2]: 4 µM
2aPTT [3]: 7.8 µM
2PT [4]: 3.6 µM

O=C1CCCCN1c1ccc(N2CCc3c(-c4nc[nH]n4)nn(-c4ccc(Cl)cc4)c3C2=O)cc1
2aPTT [1]: 8.4 µM
2PT [2]: 4.2 µM
2aPTT [3]: 9.9 µM
2PT [4]: 4.3 µM

CCN(CC)Cc1cccn1-c1nn(-c2ccc(OC)cc2)c2c1CCN(c1ccc(N3CCCCC3=O)cc1)C2=O
2aPTT [1]: 3.7 µM
2PT [2]: 2.1 µM
2aPTT [3]: 3.9 µM
2PT [4]: 1.6 µM

COc1ccc(-n2nc(-n3cccc3CN3CCOCC3)c3c2C(=O)N(c2ccc(N4CCCCC4=O)cc2)CC3)cc1
inhibition (INH) (Rattus norvegicus): 57%
2aPTT [1]: 2.4 µM
2PT [2]: 1.7 µM
2aPTT [3]: 3.9 µM
2PT [4]: 1.1 µM
pIC50 (Coagulation factor X): 5.62

COc1ccc(-n2nc(-c3ncnn3C)c3c2CCN(c2ccc(N4CCCCC4=O)cc2)C3=O)cc1
2aPTT [1]: 10 µM
2PT [2]: 4.1 µM
2aPTT [3]: 15.1 µM
2PT [4]: 3.3 µM

COc1ccc(-n2nc(-c3n[nH]c(C4CC4)n3)c3c2C(=O)N(c2ccc(N4CCCCC4=O)cc2)CC3)cc1
2aPTT [1]: 5.1 µM
2PT [2]: 4.9 µM
2aPTT [3]: 6 µM
2PT [4]: 3.5 µM

COc1ccc(-n2nc(-c3n[nH]c(C)n3)c3c2C(=O)N(c2ccc(N4CCCCC4=O)cc2)CC3)cc1
2aPTT [1]: 3.7 µM
2PT [2]: 1.9 µM
2aPTT [3]: 3.2 µM
2PT [4]: 1.6 µM

COc1ccc(-n2nc(-c3nncn3CCCN3CCOCC3)c3c2C(=O)N(c2ccc(N4CCCCC4=O)cc2)CC3)cc1
2aPTT [1]: 10.5 µM
2PT [2]: 7.5 µM
2aPTT [3]: 15 µM
2PT [4]: 5.5 µM

O=C1CCCCN1c1ccc(N2CCc3c(-c4nc[nH]n4)nn(-c4ccc(F)cc4)c3C2=O)cc1
2aPTT [1]: 4.5 µM
2PT [2]: 2.8 µM
2aPTT [3]: 5.1 µM
2PT [4]: 1.8 µM

COc1ccc(-n2nc(-c3n[nH]c(=O)n3-c3ccccc3)c3c2C(=O)N(c2ccc(N4CCCCC4=O)cc2)CC3)cc1
2aPTT [1]: 20.3 µM
2PT [2]: 13.3 µM
2aPTT [3]: 22.1 µM
2PT [4]: 12.9 µM

O=C1CCCCN1c1ccc(N2CCc3c(-c4nc[nH]n4)nn(-c4ccc(Br)cc4)c3C2=O)cc1
2aPTT [1]: 11.3 µM
2PT [2]: 7.9 µM
2aPTT [3]: 10.2 µM
2PT [4]: 6.4 µM

O=C1CCCCN1c1ccc(N2CCc3c(-c4nc[nH]n4)nn(-c4ccc(OC(F)(F)F)cc4)c3C2=O)cc1
2aPTT [1]: 10.5 µM
2PT [2]: 6.4 µM
2aPTT [3]: 12 µM
2PT [4]: 5.5 µM

COc1ccc(-n2nc(C(N)=O)c3c2C(=O)N(c2ccc(C4=NCCN4)cc2)CC3)cc1
inhibition (INH) (Rattus norvegicus): 66%
2aPTT [1]: 0.9 µM
2PT [2]: 0.7 µM
2aPTT [3]: 1 µM
2PT [4]: 0.9 µM
pIC50 (Coagulation factor X): 5.70

COc1ccc(-n2nc(-c3n[nH]c(C4CCCO4)n3)c3c2C(=O)N(c2ccc(N4CCCCC4=O)cc2)CC3)cc1 (configuration not stated)
2aPTT [1]: 6.3 µM
2PT [2]: 5 µM
2aPTT [3]: 7.9 µM
2PT [4]: 3.9 µM

COc1ccc(-n2nc(-c3ncn(C)n3)c3c2CCN(c2ccc(N4CCCCC4=O)cc2)C3=O)cc1
inhibition (INH) (Rattus norvegicus): 65%
2aPTT [1]: 1.9 µM
2PT [2]: 0.9 µM
2aPTT [3]: 3 µM
2PT [4]: 0.8 µM
pIC50 (Coagulation factor X): 5.62

COc1ccc(-n2nc(-c3nncn3CCCN(C)C)c3c2C(=O)N(c2ccc(N4CCCCC4=O)cc2)CC3)cc1
2aPTT [1]: 9 µM
2PT [2]: 5.7 µM
2aPTT [3]: 10.1 µM
2PT [4]: 4.5 µM

COCc1nc(-c2nn(-c3ccc(OC)cc3)c3c2CCN(c2ccc(N4CCCCC4=O)cc2)C3=O)n[nH]1
2aPTT [1]: 4.1 µM
2PT [2]: 3 µM
2aPTT [3]: 6 µM
2PT [4]: 2.4 µM

COc1ccc(-n2nc(-c3n[nH]c(C(C)(C)C)n3)c3c2C(=O)N(c2ccc(N4CCCCC4=O)cc2)CC3)cc1
inhibition (INH) (Rattus norvegicus): 70%
2aPTT [1]: 2.3 µM
2PT [2]: 1.4 µM
2aPTT [3]: 4.1 µM
2PT [4]: 1 µM
pIC50 (Coagulation factor X): 6.07

COc1ccc(-n2nc(C(N)=O)c3c2C(=O)N(c2ccc(C4=NCCCN4)cc2)CC3)cc1
inhibition (INH) (Rattus norvegicus): 82%
2aPTT [1]: 1.1 µM
2PT [2]: 1.1 µM
2aPTT [3]: 2 µM
2PT [4]: 0.9 µM
pIC50 (Coagulation factor X): 6.46

COc1ccc(-n2nc(C(N)=O)c3c2C(=O)N(c2ccc(N4CCCCC4=O)cc2)CC3)cc1 [APIXABAN]
inhibition (INH) (Rattus norvegicus): 96%
2aPTT [1]: 0.9 µM
2PT [2]: 0.6 µM
2aPTT [3]: 1.4 µM
2PT [4]: 0.8 µM
